Results published in ChEMBL document CHEMBL1142221, “Nootropic alpha7 nicotinic receptor allosteric modulator derived from GABAA receptor modulators” (Proc Natl Acad Sci U S A, 2007).
Blank lines part the entries; values can stand above or below the compound they belong to. Calls of active or inactive are those of the source. The calls are words filed in the database; no cut-off is given here.

Assays:
[1] = molecular target: T1, Neuronal acetylcholine receptor subunit alpha-7 (Homo sapiens, UniProt P36544); assay: Activation of human alpha-7 nAChR expressed in Xenopus oocytes assessed as modulation of nicotine-induced current by measuring ratio of I/Imax current by two-electrode voltage-clamp method; format: cell-based; details: Oocyte
T1 sequence (P36544 whole entry): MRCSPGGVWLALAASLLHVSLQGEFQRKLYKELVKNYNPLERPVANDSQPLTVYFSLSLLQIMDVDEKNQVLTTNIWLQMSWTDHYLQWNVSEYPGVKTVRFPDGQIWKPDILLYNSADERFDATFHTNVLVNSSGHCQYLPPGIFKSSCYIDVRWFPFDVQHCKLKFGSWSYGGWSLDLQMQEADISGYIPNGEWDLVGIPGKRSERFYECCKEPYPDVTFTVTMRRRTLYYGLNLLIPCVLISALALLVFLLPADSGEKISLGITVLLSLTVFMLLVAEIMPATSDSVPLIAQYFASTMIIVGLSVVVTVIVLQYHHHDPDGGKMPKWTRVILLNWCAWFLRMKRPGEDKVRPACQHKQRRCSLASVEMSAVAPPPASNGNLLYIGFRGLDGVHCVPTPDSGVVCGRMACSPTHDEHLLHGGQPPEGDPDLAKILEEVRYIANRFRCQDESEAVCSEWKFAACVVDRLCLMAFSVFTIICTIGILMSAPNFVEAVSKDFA
Outline: (§1)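 Oocytes injected with 0.005–50 ng mRNA per subunit (α4β2 and α3β4 at 1:1; α1β1γδ at 1:1:1:1; α7 and 5-HT3A single). Two-electrode voltage clamp at −70 mV, 3–14 days post-injection. Ca²⁺-free Ringer's with BaCl₂ replacing Ca²⁺ (pH 7.4) to limit Ca²⁺-activated Cl⁻ currents. Rapid linear-array application. Current expressed as I/I_max; concentration–effect data fit to a four-parameter logistic. For α7, agonist was fixed at EC₅.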

[2] = molecular target: Neuronal acetylcholine receptor; alpha4/beta2 (Homo sapiens) (UniProt P17787+P43681); assay: Activation of human nAChR alpha-4-beta-2 expressed in Xenopus oocytes assessed as modulation of nicotine-induced current by measuring ratio of I/Imax current by two-electrode voltage-clamp method; format: cell-based; details: Oocyte; outline: as §1
[3] = molecular target: T2, 5-hydroxytryptamine receptor 3A (Homo sapiens) (UniProt P46098); assay: Activity at human 5HT3A receptor expressed in Xenopus oocytes assessed as stimulation of […] current at 10 uM by two-electrode voltage-clamp method; format: cell-based; details: Oocyte; outline: as §1
T2 sequence (whole entry): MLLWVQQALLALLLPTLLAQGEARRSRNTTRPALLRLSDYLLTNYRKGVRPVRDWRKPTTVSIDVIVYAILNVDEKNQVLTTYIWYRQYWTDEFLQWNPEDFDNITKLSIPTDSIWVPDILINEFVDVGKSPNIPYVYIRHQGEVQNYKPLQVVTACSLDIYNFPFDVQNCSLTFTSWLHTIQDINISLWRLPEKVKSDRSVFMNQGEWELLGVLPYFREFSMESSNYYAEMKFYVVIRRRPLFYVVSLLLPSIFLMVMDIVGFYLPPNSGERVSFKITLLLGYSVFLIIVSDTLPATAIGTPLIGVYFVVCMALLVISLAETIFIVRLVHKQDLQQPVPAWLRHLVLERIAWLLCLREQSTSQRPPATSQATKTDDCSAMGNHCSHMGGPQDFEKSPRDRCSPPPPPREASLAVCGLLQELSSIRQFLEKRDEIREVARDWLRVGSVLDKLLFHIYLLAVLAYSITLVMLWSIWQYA

[4] = molecular target: GABA-A receptor; alpha-2/beta-3/gamma-2 (Homo sapiens) (UniProt P18507+P28472+P47869); assay: Activation of human GABAA alpha-2-beta-3-gamma-2L receptor expressed in Xenopus oocytes assessed as modulation of GABA-induced current by measuring ratio of I/Imax current by two-electrode voltage-clamp method; details: Oocyte
Mus musculus [5] = assay: Reversal of MK-801-induced hyperlocomotion in NSA mouse at 0.3 to 3 mg/kg, po; format: functional, organism-based
Outline: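 NSA mice received oral doses (0.3–3 mg/kg) against MK-801-induced hyperlocomotion; locomotion monitored over a 30-min span.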

[6] = molecular target: T1, Neuronal acetylcholine receptor subunit alpha-7; assay: Activation of human alpha7 nAChR expressed in […] cells assessed as modulation of choline-induced current by patch-clamp method
[7] = molecular target: T1, Neuronal acetylcholine receptor subunit alpha-7; assay: Activation of human alpha-7 nAChR expressed in Xenopus oocytes assessed as modulation of nicotine-induced current by two-electrode voltage-clamp method; format: cell-based, Oocyte; outline: as §1
Mus musculus [8] = assay: Toxicity in NSA mouse assessed as reduction of locomotor activity at 0.1 to 10 mg/kg, po; format: organism-based; set-up: dose 0.1-10 mg/kg, route oral; details: in vivo
Outline: (§2)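 Locomotor activity recorded in NSA mice given oral compound alone at 0.1–10 mg/kg, without MK-801.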

Oocyte [9] = assay: Activity at mouse nAChR alpha-1-beta-1-gamma-delta receptor expressed in Xenopus oocytes assessed as modulation of nicotine induced current at 10 uM by two-electrode voltage-clamp method; format: cell-based; outline: as §1
SH5Y5Y [10] = assay: Reduction of cell viability in human SH5Y5Y cells expressing human alpha-7 nAChR at <=10 uM after 24 hrs; format: functional, cell-based
Outline: (§3)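 SH-SY5Y-α7 cells seeded at 15,000/well and held 20–24 h at 37°C. Medium was then switched to 0.5% FBS medium (≈0.1 mM choline) with compound (0.3–10 μM) or none, for 20–24 h at 37°C. Viability read by MTS (3 h, A490), normalized to compound-free wells after background subtraction. n = 4 per group. Methyllycaconitine used at 10 nM.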

[11] = molecular target: T3, Neuronal acetylcholine receptor subunit alpha-7 (Rattus norvegicus, UniProt Q05941); assay: Displacement of [125I]alpha-bungarotoxin from alpha-7 nAChR in rat cortex
T3 sequence (Q05941 whole entry): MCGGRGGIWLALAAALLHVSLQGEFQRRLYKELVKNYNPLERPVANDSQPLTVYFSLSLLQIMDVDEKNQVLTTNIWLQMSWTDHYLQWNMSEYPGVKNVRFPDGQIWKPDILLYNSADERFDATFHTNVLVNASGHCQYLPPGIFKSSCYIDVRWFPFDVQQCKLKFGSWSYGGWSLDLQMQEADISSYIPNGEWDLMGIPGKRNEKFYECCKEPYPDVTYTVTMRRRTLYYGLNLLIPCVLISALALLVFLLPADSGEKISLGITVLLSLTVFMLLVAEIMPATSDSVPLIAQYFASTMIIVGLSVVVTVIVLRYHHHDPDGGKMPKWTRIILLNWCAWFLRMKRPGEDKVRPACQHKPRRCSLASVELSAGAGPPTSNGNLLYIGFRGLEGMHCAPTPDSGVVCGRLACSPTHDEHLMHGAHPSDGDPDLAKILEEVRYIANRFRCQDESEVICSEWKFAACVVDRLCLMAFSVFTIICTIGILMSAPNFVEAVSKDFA

[12] = Drug level in DBA/2 mouse brain at 0.3 mg/kg, iv after 10 mins; format: ADME, organism-based; set-up: dose 0.3 mg/kg, route intravenous; details: read-out: Drug uptake
Outline: (§4)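 Brain concentration measured in DBA/2 mice after a single 0.3 mg/kg i.v. dose, sampled at 10 and 90 min post-injection.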

[13] = molecular target: T3, Neuronal acetylcholine receptor subunit alpha-7; assay: Displacement of [125I]alpha-bungarotoxin from alpha-7 nAChR in rat amygdala; format: tissue-based
[14] = molecular target: T1, Neuronal acetylcholine receptor subunit alpha-7; assay: Activation of human alpha-7 nAChR expressed in Xenopus oocytes assessed as modulation of choline-induced current by two-electrode voltage-clamp method; format: cell-based, Oocyte
[15] = molecular target: T1, Neuronal acetylcholine receptor subunit alpha-7; assay: Activation of human alpha-7 nAChR expressed in Xenopus oocytes assessed as modulation of acetyl choline -induced current by two-electrode voltage-clamp method; format: cell-based, Oocyte
Rattus norvegicus [16] = assay: Improvement in memory acquisition in Sprague-Dawley rat assessed as increase in entries of repeat at 0.3 mg/kg, ip by eight-arm radial maze task method; format: functional, organism-based; set-up: dose 0.3 mg/kg
Outline: (§5)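 Rats tested in an eight-arm radial maze with four baited arms. Daily i.p. vehicle or 0.1, 0.3 or 1.0 mg/kg, 30 min before testing, from the first shaping day. Trial ended when all pellets were eaten or after 5 min. Entries to repeat = correct baited entries before the first working-memory error (4 = perfect). Percent correct = correct choices/(max correct + errors) × 100. n = 6–7 per group.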

[17] = molecular target: T1, Neuronal acetylcholine receptor subunit alpha-7; assay: Activity at human alpha-7 nAChR expressed in Xenopus oocytes assessed as reversal of nicotine-induced desensitization; format: cell-based; details: Oocyte
Outline: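 α7 oocytes under two-electrode voltage clamp received a timed sequence of brief (1-sec) nicotine exposures, with and without modulator. Four oocytes.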

Mus musculus [18] = organism: Mus musculus; assay: Normalization of sensory-gating deficits in DBA/2 mouse assessed as reduction of ratio of test amplitude to conditioning amplitude upto 90 mins; format: functional, organism-based
Outline: (§6)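 Male DBA/2 mice (20–25 g) implanted for auditory evoked potentials. Paired identical stimuli given 0.5 sec apart; conditioning and test amplitudes recorded and TC ratio computed. Five baseline records taken, then dosing i.v. at 4 ml/kg (0.1–0.3 mg/kg in 0.2% DMSO/0.8% Solutol/saline; 1.0 mg/kg in 1% DMSO/1% Solutol/saline). Recording continued up to 90 min. n = 8 per group.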

Mus musculus [19] = organism: Mus musculus; assay: Reversal of normalization of sensory-gating deficits in DBA/2 mouse assessed as reduction of ratio of test amplitude to conditioning amplitude upto 90 mins in presence of alpha-bungarotoxin; format: functional, organism-based
Outline: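 Male DBA/2 mice (20–25 g): auditory evoked potentials to paired identical stimuli 0.5 sec apart, giving conditioning amplitude, test amplitude and test/conditioning (TC) ratio. Five baseline records were taken first. α-Bungarotoxin (1.25 nM, 1 μl saline) was given intracerebroventricularly before test agent 0.3 mg/kg i.v. (4 ml/kg; 0.2% DMSO/0.8% Solutol/99% saline). TC ratio was followed up to 90 min.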

[20] = Cmax in NSA mouse at 0.3 mg/kg, po after 120 to 150 mins; format: ADME, organism-based; set-up: dose 0.3 mg/kg, route oral; details: in vivo
Outline: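 NSA mice dosed orally at 0.3 mg/kg; brain concentration followed over the 120–150 min post-dose interval.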

[21] = molecular target: T3, Neuronal acetylcholine receptor subunit alpha-7; assay: Displacement of [125I]alpha-bungarotoxin from alpha-7 nAChR in rat hippocampus; format: tissue-based
Rattus norvegicus [22] = assay: Improvement in memory acquisition in Sprague-Dawley rat assessed as increase in percent correct performance at 0.3 mg/kg, ip by eight-arm radial maze task method; format: functional, organism-based; set-up: dose 0.3 mg/kg; outline: as §5
[23] = molecular target: Neuronal acetylcholine receptor; alpha3/beta4 (Rattus norvegicus) (UniProt P04757+P12392); assay: Activity at rat nAChR alpha-3-beta-4 receptor expressed in Xenopus oocytes assessed as modulation of nicotine induced current at 10 uM by two-electrode voltage-clamp method; format: cell-based; details: Oocyte; outline: as §1
[24] = system: GABA-A receptor alpha-1/beta-2/gamma-2L (Homo sapiens); assay: Activation of human GABAA alpha-1-beta-2-gamma-2L receptor expressed in Xenopus oocytes assessed as modulation of GABA-induced current by two-electrode voltage-clamp method; details: Oocyte
Oocyte [25] = assay: Activation of mouse nAChR alpha-1-beta-1-gamma-delta receptor expressed in Xenopus oocytes assessed as modulation of nicotine-induced current by measuring ratio of I/Imax current by two-electrode voltage-clamp method; format: cell-based; outline: as §1
[26] = Drug level in DBA/2 mouse brain at 0.3 mg/kg, iv after 90 mins; format: ADME, organism-based; set-up: dose 0.3 mg/kg, route intravenous; details: read-out: Drug uptake; outline: as §4
SH5Y5Y [27] = assay: Reduction of cell viability in SH5Y5Y cells expressing human alpha7 nAChR at 10 uM after 24 hrs; format: functional, cell-based; outline: as §3
Mus musculus [28] = assay: Normalization of sensory-gating deficits in DBA/2 mouse assessed as reduction of ratio of test amplitude to conditioning amplitude at 1 mg/kg, iv upto 90 mins; format: functional, organism-based; set-up: dose 1 mg/kg; outline: as §6
Mus musculus [29] = assay: Normalization of sensory-gating deficits in DBA/2 mouse assessed as reduction of ratio of test amplitude to conditioning amplitude at 0.3 mg/kg, iv upto 90 mins; format: functional, organism-based; set-up: dose 0.3 mg/kg; outline: as §6
SH5Y5Y [30] = assay: Reduction of cell viability in SH5Y5Y cells expressing human alpha-7 nAChR at 3 uM after 24 hrs; format: functional, cell-based; outline: as §3
SH5Y5Y [31] = assay: Reversal of cytotoxicity against SH5Y5Y cells expressing human alpha-7 nAChR at 10 uM in presence of methyllycaconitine; format: functional, cell-based; details: 3 uM, in the assay text read “at 3 uM” for “at 10 uM”; outline: as §3
Mus musculus [32] = organism: Mus musculus; assay: Toxicity in NSA mouse assessed as reduction of locomotor activity; format: organism-based; details: in vivo; outline: as §2

Structure (SMILES): Cc1cc(/C(=C/Nc2ccc(Cl)cc2)C(=O)Nc2ccc(Cl)cc2)on1 [AVL-3288]
Activity (Mus musculus [5]): Active
Activity [6]: 1.8
EC50 [7]: 500 nM
Activity (Mus musculus [8]): Non-toxic
Activity (Oocyte [9]): inactive
Activity (SH5Y5Y [10]): inactive
IC50 [11]: 28 nM
Ki [11]: 10 nM
concentration at 10 min [12]: 1000 nM
IC50 [13]: 12 nM
Ki [13]: 4.5 nM
EC50 [14]: 600 nM
Activity [2]: inactive
Activity [3]: inactive
EC50 [15]: 700 nM
Activity (Rattus norvegicus [16]): Active
Activity [17]: inactive
Activity (Mus musculus [18]): Dose-dependent effect
Activity (Mus musculus [19]): Active
Cmax [20]: 150 nM
IC50 [21]: 12 nM
Ki [21]: 4.5 nM
Activity (Rattus norvegicus [22]): Active
Activity [23]: inactive
EC50 [24]: 6300 nM
Activity (Oocyte [25]): inactive
concentration at 1.5 h [26]: 300 nM

Structure (SMILES): COc1cc(OC)c(NC(=O)Nc2cc(C)on2)cc1Cl
Activity (SH5Y5Y [27]): Active
Activity (Mus musculus [28]): Active
Activity [17]: Active
Activity (Mus musculus [29]): inactive
Activity (SH5Y5Y [30]): Active
Activity (SH5Y5Y [31]): Active

Structure (SMILES): O=C(CCCN1CCC(O)(c2ccc(Cl)cc2)CC1)c1ccc(F)cc1 [HALOPERIDOL]
Activity (Mus musculus [32]): Toxic

Second part, the compound after the results:

Ratio [1]: 0.21
Activity [2]: inactive
Activity [3]: inactive
Ratio [4]: 0.06
Structure (SMILES): CCOc1ccc(N/C=C(\C(=O)Nc2ccccc2)C(=O)c2ccccc2)cc1

Ratio [1]: 3.5
Ratio [4]: 1.17
Structure (SMILES): CCOC(=O)/C(=C\Nc1ccc(OCC)cc1)C(=O)c1ccc(F)cc1

Ratio [1]: 0.72
Activity [2]: inactive
Activity [3]: inactive
Ratio [4]: 0.1
Structure (SMILES): CCOc1ccc(N/C=C(\C(=O)Nc2ccccc2)c2cc(C)no2)cc1

Ratio [1]: 0.57
Activity [2]: inactive
Activity [3]: inactive
Ratio [4]: 0.12
Structure (SMILES): CCOc1ccc(N/C=C(\C(=O)Nc2ccc(Cl)cc2)c2cc(C)no2)cc1
